Data as given in ChEMBL document CHEMBL2331102 (Bioorg Med Chem, 2013).
Values after ≈ are worked out from the molar mass of the structure shown.

Columns and labels:
[1] = Selectivity index, ratio of IC50 for rat L6 cells to IC50 for Trypanosoma cruzi Tulahuen TcVI extracellular trypomastigotes forms; assay type: toxicity, cell-based; conditions: read-out: Ratio IC50
Summary of the method: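 Ratio of the L6 myoblast cytotoxicity IC50 to the IC50 against β-galactosidase-expressing T. cruzi Tulahuen TcVI.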

L6 = test: Cytotoxicity against rat L6 cells after 72 hrs by Alamar Blue assay; assay type: cell-based; conditions: L6, 72 h
Summary of the method: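 Counter-screen for cytotoxicity in uninfected L6 rat skeletal muscle myoblasts, with IC50 recorded in µM.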

Trypanosoma cruzi = test: Antitrypanosomal activity against Trypanosoma cruzi Tulahuen TcVI extracellular trypomastigotes forms transfected with beta-galactosidase gene infected in rat L6 cells assessed as inhibition of parasite growth after 4 days; assay type: functional, organism-based; conditions: L6, 96 h
Summary of the method: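 L6 rat skeletal myoblasts were infected with extracellular trypomastigotes of β-galactosidase-transfected T. cruzi Tulahuen TcVI. After 48 h to establish infection, compound was added and incubation continued 4 days, exposing trypomastigote and intracellular amastigote forms.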

CYP3A4/5 = CYP3A4/5 (Homo sapiens, UniProt P08684+P20815); test: Inhibition of CYP3A4/5 in human liver microsomes assessed as reduction in testosterone-beta-hydroxylation; assay type: ADME, Microsome; conditions: probe testosterone
Summary of the method: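 CYP3A4 inhibition measured as inhibition of testosterone β-hydroxylation, reported as IC50 (µM).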

[2] = Kinetic solubility of the compound at pH 6.5 phosphate buffer by nephelometric analysis; assay type: physicochemical; conditions: read-out: Kinetic_solubility
Summary of the method: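 Kinetic solubility in phosphate buffer at pH 6.5, determined by nephelometry and reported in µg/mL.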

IC50 (Trypanosoma cruzi) [nM] | IC50 (CYP3A4/5) [nM] | solubility kinetic [2] [µg/mL] | SMILES | selectivity ratio [1] | IC50 (L6) [nM]
28 | 810 | 12.5 (≈ 31.7 µM) | CC(C)S(=O)(=O)N1CCN(C(c2ccc(Cl)cc2)c2cccnc2)CC1 (centres undefined) | > 100 | > 100000
110 | 3600 | 12.5 (≈ 34.2 µM) | CS(=O)(=O)N1CCN(C(c2ccc(Cl)cc2)c2cccnc2)CC1 (centres undefined) | > 100 | > 100000
10 | – | – | O=S(=O)(C1CCCCC1)N1CCN(C(c2ccc(Cl)cc2)c2cccnc2)CC1 (centres undefined) | > 100 | –
9 | 1900 | < 1.6 | O=S(=O)(c1ccccc1)N1CCN(C(c2ccc(Cl)cc2)c2cccnc2)CC1 (centres undefined) | > 100 | –
24 | – | – | O=S(=O)(c1ccc(Cl)cc1)N1CCN(C(c2ccc(Cl)cc2)c2cccnc2)CC1 (centres undefined) | > 100 | –
18 | – | – | CC(C)c1ccc(S(=O)(=O)N2CCN(C(c3cncnc3)c3ccc(Cl)cc3F)CC2)cc1 (centres undefined) | > 100 | > 100000
77 | – | – | CS(=O)(=O)N1CCN(C(c2ccc(C(F)(F)F)cc2)c2cccnc2)CC1 (centres undefined) | > 100 | > 100000
25 | 5600 | 25 (≈ 59.7 µM) | CS(=O)(=O)N1CCN(C(c2cncnc2)c2ccc(C(F)(F)F)cc2F)CC1 (centres undefined) | > 100 | > 100000
365 | – | – | CS(=O)(=O)N1CCN(C(c2ccc(C#N)cc2)c2cccnc2)CC1 (centres undefined) | > 100 | > 100000
120 | – | – | CN(C)C(=O)N1CCN(C(c2ccc(Cl)cc2)c2cccnc2)CC1 (centres undefined) | > 100 | > 100000
240 | 7400 | > 100 | CC(=O)N1CCN(C(c2ccc(Cl)cc2)c2cccnc2)CC1 (centres undefined) | > 100 | > 100000
22 | – | – | O=C(Nc1ccc(Cl)cc1)N1CCN(C(c2ccc(Cl)cc2)c2cncnc2)CC1 (centres undefined) | > 100 | –
78 | – | – | Fc1cc(Cl)ccc1C(c1cncnc1)N1CCN(c2ccccc2)CC1 (centres undefined) | > 100 | –
769 | – | – | CS(=O)(=O)N1CCN(C(c2ccc(C(F)(F)F)cc2)c2cncnc2)CC1 (centres undefined) | > 100 | > 100000
81 | 7000 | 25 (≈ 64 µM) | CC(C)(C)C(=O)N1CCN(C(c2cncnc2)c2ccc(Cl)cc2F)CC1 (centres undefined) | > 100 | > 100000
880 | – | – | CS(=O)(=O)N1CCN(C(c2ccc(Cl)cc2)c2cncnc2)CC1 (centres undefined) | > 100 | > 100000
12 | – | – | CC(C)c1ccc(S(=O)(=O)N2CCN(C(c3ccc(Cl)cc3)c3cccnc3)CC2)cc1 (centres undefined) | > 100 | –

The remaining lines, values behind:

SMILES | IC50 (Trypanosoma cruzi) [nM] | IC50 (CYP3A4/5) [nM] | solubility kinetic [2] [µg/mL] | selectivity ratio [1] | IC50 (L6) [nM]
CC(C)(C)C(=O)N1CCN(C(c2ccc(C#N)cc2)c2cccnc2)CC1 (centres undefined) | 254 | – | – | > 100 | > 100000
Cc1csc(C(=O)N2CCN(C(c3ccc(C#N)cc3)c3cccnc3)CC2)n1 (centres undefined) | 513 | – | – | > 100 | > 100000
COc1ccccc1N1CCN(C(c2ccc(OC(C)C)cc2)c2cccnc2)CC1 (centres undefined) | 28 | – | – | > 100 | –
Clc1ccc(C(c2cccnc2)N2CCN(c3ccccc3)CC2)cc1 (centres undefined) | 34 | – | – | > 100 | –
O=C(C1CC1)N1CCN(C(c2cccnc2)c2ccc(Cl)cc2F)CC1 (centres undefined) | 26 | 1800 | 50 (≈ 134 µM) | > 100 | > 100000
CC(C)(C)C(=O)N1CCN(C(c2cccnc2)c2ccc(Cl)cc2F)CC1 (centres undefined) | 19 | 1000 | 12.5 (≈ 32.1 µM) | > 100 | –
N#Cc1ccc(C(c2cccnc2)N2CCN(c3nccs3)CC2)cc1 (centres undefined) | 50 | – | – | > 100 | > 100000
O=C(Oc1ccccc1)N1CCN(C(c2cccnc2)c2ccc(Cl)cc2F)CC1 (centres undefined) | 5 | – | – | > 100 | –
Fc1cc(Cl)ccc1C(c1cccnc1)N1CCN(c2ncccn2)CC1 (centres undefined) | 26 | – | – | > 100 | –
CC(C)(C)C(=O)N1CCN(C(c2ccc(C(F)(F)F)cc2)c2cccnc2)CC1 (centres undefined) | 30 | 2300 | 12.5 (≈ 30.8 µM) | > 100 | –
CC(C)Oc1ccc(C(c2cccnc2)N2CCN(C(=O)C(C)C)CC2)cc1 (centres undefined) | 35 | – | – | > 100 | > 100000
COc1ccccc1N1CCN(C(c2cncnc2)c2ccc(Cl)cc2F)CC1 (centres undefined) | 65 | – | – | > 100 | –
O=C(c1ccccc1)N1CCN(C(c2cccnc2)c2ccc(Cl)cc2F)CC1 (centres undefined) | 70 | – | – | > 100 | –
CC(C)c1ccc(NC(=O)N2CCN(C(c3cncnc3)c3ccc(Cl)cc3F)CC2)cc1 (centres undefined) | 7 | – | – | > 100 | –
O=C(Nc1ccccc1)N1CCN(C(c2cccnc2)c2ccc(Cl)cc2F)CC1 (centres undefined) | 6 | – | – | > 100 | –
CS(=O)(=O)N1CCN(C(c2cccnc2)c2ccc(C(F)(F)F)cc2F)CC1 (centres undefined) | 28 | 1000 | 25 (≈ 59.9 µM) | > 100 | –
O=C(Nc1ccc(Cl)cc1)N1CCN(C(c2cncnc2)c2ccc(Cl)cc2F)CC1 (centres undefined) | 10 | 300 | 3.1 (≈ 6.73 µM) | > 100 | –
O=C(C1CCCCC1)N1CCN(C(c2cccnc2)c2ccc(Cl)cc2F)CC1 (centres undefined) | 28 | 3900 | 6.3 (≈ 15.1 µM) | > 100 | –
O=C(C1CC1)N1CCN(C(c2cncnc2)c2ccc(Cl)cc2F)CC1 (centres undefined) | 171 | – | – | > 100 | > 100000

SMILES | IC50 (Trypanosoma cruzi) [nM] | IC50 (CYP3A4/5) [nM] | solubility kinetic [2] [µg/mL] | selectivity ratio [1] | IC50 (L6) [nM]
CC(C)(C)OC(=O)N1CCN(C(c2cncnc2)c2ccc(Cl)cc2F)CC1 (centres undefined) | 24 | 2900 | 12.5 (≈ 30.7 µM) | > 100 | –
O=C(Nc1ccccc1)N1CCN(C(c2ccc(Cl)cc2)c2cccnc2)CC1 (centres undefined) | 9 | – | – | > 100 | –
O=S(=O)(c1ccccc1)N1CCN(C(c2cccnc2)c2ccc(Cl)cc2F)CC1 (centres undefined) | 8 | 600 | < 1.6 | > 100 | 42000
Cc1noc(N2CCN(C(c3cccnc3)c3ccc(C(F)(F)F)cc3F)CC2)n1 (centres undefined) | 17 | – | – | > 100 | –
N#Cc1ccc(C(c2cccnc2)N2CCN(C(=O)NC3CC3)CC2)cc1 (centres undefined) | > 1000 | – | – | > 100 | > 100000
O=C(NC1CC1)N1CCN(C(c2ccc(C(F)(F)F)cc2)c2cccnc2)CC1 (centres undefined) | > 1000 | – | – | > 100 | > 100000
O=C(Cn1ccnc1[N+](=O)[O-])NCc1ccccc1 [BENZNIDAZOLE] | 1150 | – | – | – | > 100000
O=C(c1ccccc1)N1CCN(C(c2ccc(Cl)cc2)c2cccnc2)CC1 (centres undefined) | 68 | – | – | > 100 | –
Cc1csc(C(=O)N2CCN(C(c3cccnc3)c3ccc(Cl)cc3F)CC2)n1 (centres undefined) | 36 | 2800 | 50 (≈ 116 µM) | > 100 | 93000
Fc1cc(Cl)ccc1C(c1cccnc1)N1CCN(c2ccccc2)CC1 (centres undefined) | 18 | – | – | > 100 | –
COc1ccccc1N1CCN(C(c2ccc(C(F)(F)F)cc2)c2cnccn2)CC1 (centres undefined) | 240 | 25000 | 3.1 (≈ 7.24 µM) | > 100 | –
CC(C)(C)C(=O)N1CCN(C(c2cccnc2)c2ccc(C(F)(F)F)cc2F)CC1 (centres undefined) | 24 | 3900 | 12.5 (≈ 29.5 µM) | > 100 | –
CC(C)(C)OC(=O)N1CCN(C(c2ccc(C(F)(F)F)cc2)c2cccnc2)CC1 (centres undefined) | 17 | – | – | > 100 | –
CC(C)(C)NC(=O)N1CCN(C(c2cncnc2)c2ccc(Cl)cc2F)CC1 (centres undefined) | 54 | 6900 | 50 (≈ 123 µM) | > 100 | > 100000
CC(C)(C)OC(=O)N1CCN(C(c2cccnc2)c2ccc(Cl)cc2F)CC1 (centres undefined) | 20 | 1900 | 3.1 (≈ 7.64 µM) | > 100 | –
COc1ccccc1N1CCN(C(c2ccc(Cl)cc2)c2cccnc2)CC1 (centres undefined) | 20 | – | – | > 100 | –
N#Cc1ccc(C(c2cccnc2)N2CCN(C(=O)C3CC3)CC2)cc1 (centres undefined) | 281 | – | – | > 100 | > 100000
O=C(Oc1ccccc1)N1CCN(C(c2ccc(Cl)cc2)c2cccnc2)CC1 (centres undefined) | 8 | – | – | > 100 | –
